Screens as filed in PubChem.
Sampled rows, rich in hits. Any-hit rate of the full collection: about 2.2%.
MEX-5 binding: C. elegans MEX-5 TCR-2 RNA binding activity | AID 1832 | actives 0.38% (n = 300,000) | MEX-5/FITC-TCR2 RNA binding, fluorescence polarization; active compounds read low | Q9XUB2 | activity score (negative = inhibition of binding), % at 10 µM;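 active = inhibition past about -25% in most replicates, and total fluorescence under double the plate's negative control median, limit read from the data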;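 note: 0% = DMSO and -100% = 5 µM competing unlabeled TCR2 RNA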
BCLXL inh: inhibitors of human Bcl-xL; GST-Bcl-xL / FITC-Bim BH3 peptide fluorescence polarization; actives 0.7% (n = 320,000); Q07817; inhibition, % at 10.9 µM;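 active = inhibition above the mean of all tested compounds plus 3 SD, cutoff set per campaign, cut at about 30% in these data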;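 note: 0% = DMSO wells and 100% = unlabeled Bim-BH3 peptide competitor; inhibitors lower millipolarization by displacing the labeled peptide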
Target sequence (Q07817 whole entry, looked up): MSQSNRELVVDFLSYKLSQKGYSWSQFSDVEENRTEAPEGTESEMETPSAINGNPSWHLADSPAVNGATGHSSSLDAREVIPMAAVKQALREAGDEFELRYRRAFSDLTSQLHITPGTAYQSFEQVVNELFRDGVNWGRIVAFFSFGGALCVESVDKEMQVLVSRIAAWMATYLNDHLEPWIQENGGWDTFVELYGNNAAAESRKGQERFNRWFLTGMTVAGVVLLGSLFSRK
EBV gp42 block: inhibitors of Epstein-Barr virus glycoprotein 42; actives 0.42% (n = 220,000); inhibition, % (tested at 21.74 µM); Fluorescence polarization binding assay, mP read-out; AID 1085; Q1HVG2; in the data active = inhibition above about 50%
Target sequence (Q1HVG2 whole entry, looked up): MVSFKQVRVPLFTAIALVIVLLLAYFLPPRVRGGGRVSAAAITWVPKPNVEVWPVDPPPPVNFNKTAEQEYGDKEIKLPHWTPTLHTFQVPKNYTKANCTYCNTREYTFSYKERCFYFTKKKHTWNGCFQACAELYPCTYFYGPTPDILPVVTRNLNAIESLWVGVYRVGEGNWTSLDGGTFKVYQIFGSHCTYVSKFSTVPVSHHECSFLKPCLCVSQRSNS
VIM-2 inh: blocks Pseudomonas aeruginosa VIM-2 metallo-beta-lactamase; purified VIM-2, nitrocefin hydrolysis, epi-absorbance fluorescence; inhibition, % at 5.6 µM; actives 0.89% (n = 290,000); AID 1527;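 active = inhibition above the mean of all tested compounds plus 3 SD, cutoff set per screening run, cut at about 7.5% in these data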;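 note: red hydrolysis product quenches plate fluorescence so inhibitors raise well fluorescence; 0% = enzyme with DMSO and 100% = DMSO without enzyme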
IMP-1 inh-1: inhibitors of Pseudomonas aeruginosa IMP-1 metallo-beta-lactamase; purified IMP-1, nitrocefin hydrolysis, epi-absorbance fluorescence; actives 0.45% (n = 290,000); inhibition, % at 5.6 µM; AID 1556;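 active = inhibition above the mean plus 3 SD of all compounds in the same screening run, cut at about 4.5% in these data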;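 note: 0% = IMP-1 with DMSO and 100% = DMSO wells lacking enzyme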
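assay system = purified recombinant IMP-1 metallo-beta-lactamase enzyme | schedule = 15 min preincubation plus 25 min reaction at 25 °C | signal = Epi-absorbance fluorescence, 480 nm excitation, 530 nm emission | read-out basis = percent inhibition from optical density relative to buffer-blank wells | controls = IMP-1 with DMSO as 0%, enzyme-free DMSO as 100%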
GLD-1 RNA inh: GLD-1-TGE RNA interaction inhibition (C. elegans); Q17339; AID 2280; actives 0.44% (n = 320,000); inhibition, % at 5.96 µM; purified GLD-1 + fluorescein TGE RNA, fluorescence polarization;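 active = percent inhibition above a per-plate cutoff, the plate mean of test compounds plus 3 SD, cut at about 30% in these data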;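 note: 0% = DMSO wells with GLD-1 and probe and 100% = wells lacking GLD-1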
IMP-1 inh-2: IMP-1 inhibition, counter-screen for VIM-2 inhibitors; shares compounds with VIM-2 inh; purified IMP-1, nitrocefin hydrolysis, epi-absorbance fluorescence; inhibition, % at 5.6 µM; 1,300 tested, under 10 active; AID 1856; call rule not given here;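 note: 0% = enzyme with vehicle and 100% = vehicle without enzyme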
VIM-2 FRET ctr: counter-screen for VIM-2 inhibitors: epi-absorbance artifacts via FRET; AID 1857; purified VIM-2, CCF2 FRET substrate hydrolysis; shares compounds with VIM-2 inh; inhibition, % at 5.6 µM; actives 23% (n = 1,300);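 active = inhibition above the mean of all tested compounds plus 3 SD, cut at about 19% in these data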;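 note: 0% = VIM-2 plus DMSO and 100% = no enzyme wells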
TEM-1 counter: blocks E. coli TEM-1 beta-lactamase in VIM-2 selectivity screen. shares compounds with VIM-2 inh. actives 3% (n = 1,300). inhibition, % at 5.6 µM. Purified TEM-1, nitrocefin hydrolysis, epi-absorbance fluorescence. AID 1866;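 active = inhibition above that campaign's mean inhibition plus 3 SD, cut at about 0.46% in these data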;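 note: 0% = TEM-1 with DMSO and 100% = TEM-1 with 100 µM potassium clavulanate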
Target sequence (P62593 whole entry, looked up): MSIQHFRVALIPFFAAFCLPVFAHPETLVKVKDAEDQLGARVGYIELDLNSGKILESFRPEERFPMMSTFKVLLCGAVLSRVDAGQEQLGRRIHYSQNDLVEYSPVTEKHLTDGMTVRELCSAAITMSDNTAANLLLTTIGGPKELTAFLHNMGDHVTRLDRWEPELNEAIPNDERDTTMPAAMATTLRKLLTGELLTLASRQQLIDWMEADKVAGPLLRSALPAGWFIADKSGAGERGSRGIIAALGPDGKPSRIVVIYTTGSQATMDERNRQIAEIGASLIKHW
VIM-2 confirm 2: confirmation of P. aeruginosa VIM-2 metallo-beta-lactamase inhibitors; AID 2187; purified VIM-2, nitrocefin hydrolysis, epi-absorbance; shares compounds with VIM-2 inh; actives 96% (n = 1,300); inhibition, % at 5.6 µM;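 active = inhibition of the VIM-2 beta-lactamase enzyme above about 11% from the earlier first-round screen, limit read from the data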;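 note: 0% = VIM-2 with DMSO and 100% = buffer wells without enzyme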
* marks the source's active call; other numbers are inactive results; ? = inconclusive; nt = no result shown.

SMILES | MEX-5 binding | BCLXL inh | EBV gp42 block | VIM-2 inh | IMP-1 inh-1 | GLD-1 RNA inh | IMP-1 inh-2 | VIM-2 FRET ctr | TEM-1 counter | VIM-2 confirm 2
CN1CCN(c2ccc(NC(=O)COc3ccccc3[N+](=O)[O-])cc2)CC1 | 1 | 4 | -4 | 45* | -1 | 5 | -3 | -1 | -7 | 66*
c1ccc(-c2nnc(-c3ccco3)o2)cc1 | 0 | 5 | -9 | -1 | -3 | 3 | nt | nt | nt | nt
CC(=O)Nc1ccc(NC(=O)c2ccccc2Nc2ccccc2)cc1 | -3 | 2 | nt | -3 | -1 | -8 | nt | nt | nt | nt
Cc1c(C)c2ccc(O)c(CN3CCN(C)CC3)c2oc1=O | -2 | nt | nt | 1 | -4 | nt | nt | nt | nt | nt
C=C(C)Cc1c(C)c(C#N)c2nc3ccccc3n2c1NCCCN(C)C | 1 | 3 | -11 | 29* | 1 | 4 | -3 | 0 | -6 | 45*
CCCc1cc(=O)oc2c3c(cc(OCC(=O)N[C@@H](CSC)C(=O)O)c12)OC(C)(C)CC3 | 1 | nt | nt | 37* | -3 | nt | -2 | 68* | -7 | 44*
COc1cccc(C(=O)N2CCN(C(=O)C3CC3)CC2)c1 | 1 | nt | nt | -2 | -1 | nt | nt | nt | nt | nt
NS(=O)(=O)c1ccc(CCNC(=O)Cc2ccc(S(=O)(=O)N3CCOCC3)s2)cc1 | 3 | 3 | nt | nt | nt | 2 | nt | nt | nt | nt
CN(N=Nc1cccc([N+](=O)[O-])c1)c1ccccc1 | -2 | 1 | nt | -3 | -4 | -5 | nt | nt | nt | nt
Cc1nn2c(NCCCN(C)C)c3c(nc2c1-c1ccccc1)CCCC3 | 0 | 3 | -5 | 45* | -1 | -1 | -2 | 0 | -6 | 53*
CCSc1nnc2ccc(-c3ccc(OC)c(OC)c3)nn12 | -5 | 10 | nt | 31* | -4 | 0 | -4 | 1 | -8 | 44*
O=C(N/N=C/c1ccc(-n2ccnc2)cc1)c1cccs1 | 0 | 4 | nt | 77* | 0 | -3 | -3 | -11 | -6 | 84*
COc1cc2[nH]c(=O)n(C3CCCCC3)c(=O)c2cc1OC | 1 | -4 | -3 | -1 | -3 | 8 | nt | nt | nt | nt
Cc1nc(/N=C\c2ccc(N(C)C)cc2)sc1C | 1 | -3 | nt | nt | nt | 2 | nt | nt | nt | nt
Cc1cccn2c(=O)c3cc(C(=O)NC4CCS(=O)(=O)C4)sc3nc12 (stereo not drawn) | -1 | 3 | -6 | 15* | -4 | -2 | -3 | 0 | -5 | 24*
CCCCn1c(-c2cccnc2)n[nH]c1=S | 4 | -7 | -5 | 20* | -5 | 6 | -3 | 32* | -7 | 22*
Cc1ccc(C)c(-n2c(-c3ccco3)n[nH]c2=S)c1 | nt | -4 | nt | nt | nt | 1 | nt | nt | nt | nt
CCCn1c(C(C)Nc2nc(-c3ccc(C)cc3)cs2)nc2ccccc21 (stereo not drawn) | -1 | 2 | nt | -2 | -2 | 9 | nt | nt | nt | nt
CCCn1nc([N+](=O)[O-])c(C(C#N)c2nc3ccccc3o2)c(Cl)c1=O (stereo not drawn) | -10 | 21 | 5 | -4 | -3 | 2 | nt | nt | nt | nt
CCCCC1=CC2=CC(=O)C(C)(OC(=O)CC)C(=O)C2=CN1CCc1ccccn1 (stereo not drawn) | -6 | 22 | 6 | nt | nt | 3 | nt | nt | nt | nt
Cc1c(C)c2ccc(OC(C)C(=O)NCCCn3ccnc3)c(C)c2oc1=O (stereo not drawn) | 3 | 1 | nt | 45* | 0 | 9 | -2 | -4 | -11 | 54*
Cc1cc(=O)oc2c3c(cc(OCC(=O)N4CCC[C@H]4C(=O)O)c12)OC(C)(C)CC3 | 2 | 7 | nt | 26* | -2 | 4 | -3 | 46* | -3 | 29*
CCN1CCN(C(=O)CSc2nc3c(c(=O)n(C)c(=O)n3C)n2C)CC1 | 1 | 2 | nt | 76* | -1 | 3 | -2 | 2 | -4 | 85*
O=C(Cn1c(=O)n(Cc2ccco2)c(=O)c2c3c(sc21)CCCC3)Nc1ccccc1 | 2 | -1 | 7 | -2 | -1 | -3 | nt | nt | nt | nt
CCCCNc1c(-c2ccc(OC)c(Sc3ccc(OC)cc3)c2)nc2cnccn12 | nt | nt | nt | nt | nt | 5 | nt | nt | nt | nt
SMILES | MEX-5 binding | BCLXL inh | EBV gp42 block | VIM-2 inh | IMP-1 inh-1 | GLD-1 RNA inh | IMP-1 inh-2 | VIM-2 FRET ctr | TEM-1 counter | VIM-2 confirm 2
CCN(CC)c1ccc(C2C(C(=O)OC)=C(C)NC(C)=C2C(=O)OC)cc1 | 0 | 4 | -9 | -3 | -2 | 5 | nt | nt | nt | nt
N#Cc1cc(C(=O)c2ccccc2O)cn(-c2nccs2)c1=O | ? | 32* | 51* | 3 | 2 | 54* | nt | nt | nt | nt
O=C(Cc1ccccc1)NCC(=O)N/N=C/c1ccc(C(=O)O)cc1 | -2 | 1 | nt | -1 | -2 | 4 | nt | nt | nt | nt
O[C@@H]1CN(Cc2ccccc2Cl)CC[C@H]1N1CCOCC1 | 1 | 7 | nt | -3 | -2 | 1 | nt | nt | nt | nt
Cc1oc2c(C)c3oc(=O)c(CCC(=O)O)c(C)c3cc2c1-c1ccccc1 | -1 | 18 | nt | 7 | 0 | 4 | nt | nt | nt | nt
Nc1nc(NCCCN2CCOCC2)nc(Nc2cccc(Cl)c2)c1[N+](=O)[O-] | -1 | 7 | -9 | 29* | 0 | 4 | -3 | 0 | -7 | 49*
CC(C)=CC(=O)N1CCCC(N2CCN(c3ccccc3C)CC2)C1 (stereo not drawn) | -2 | 4 | nt | -3 | -2 | 2 | nt | nt | nt | nt
Cc1cc(OCC(=O)N2CCC[C@@H]2C(=O)O)c2c(C)c(C)c(=O)oc2c1 | 0 | 1 | nt | 27* | -3 | 0 | -3 | 51* | -5 | 33*
CCc1cc2c(CN3CCN(CCO)CC3)cc(=O)oc2cc1O | -3 | 8 | 7 | 18* | -3 | 6 | -3 | -19 | -7 | 25*
CC1CCCCN1c1cc(C#N)c(C#N)cc1[N+](=O)[O-] (stereo not drawn) | 1 | 1 | 4 | -4 | -3 | -9 | nt | nt | nt | nt
COC(=O)c1c(C(=O)OC)c2oc3ccccc3n2c1Cl | -2 | 9 | -1 | 14* | -3 | 7 | -2 | 2 | -5 | 18*
COc1ccc(N(CC(=O)NC2CCCC2)C(=O)CCC(=O)Nc2cc(C)on2)cc1OC | -2 | 7 | nt | -3 | -3 | 4 | nt | nt | nt | nt
O=C(O)C/C(=C\c1cc(Cl)c2c(c1)OCO2)c1nc2ccccc2s1 | -1 | 11 | nt | 14* | 1 | 13 | 0 | 40* | -5 | 23*
CCCCc1cc(=O)oc2c3c(cc(OCC(=O)NCCCO)c12)OC(C)(C)CC3 | 0 | 3 | nt | -2 | -1 | -6 | nt | nt | nt | nt
CCCc1nc2oc3c(NCCN(C)C)ncnc3c2c2c1CCCC2 | 0 | 7 | -11 | 6 | 0 | -3 | nt | nt | nt | nt
COc1ccc(-c2nc(CS(=O)CC(=O)NCCN3CCCCC3C)c(C)o2)cc1OC (stereo not drawn) | -1 | 7 | nt | -4 | -4 | -6 | nt | nt | nt | nt
